The values that follow come from ChEMBL document CHEMBL1137298, “2-triazole-substituted adenosines: a new class of selective A3 adenosine receptor agonists, partial agonists, and antagonists” (J Med Chem, 2006).

Calls of active or inactive are those of the source. The rule behind the calls is not given here.

Test [1] has as its target T1, Adenosine receptor A3 (Rattus norvegicus, UniProt P28647).
T1 sequence (P28647 whole entry): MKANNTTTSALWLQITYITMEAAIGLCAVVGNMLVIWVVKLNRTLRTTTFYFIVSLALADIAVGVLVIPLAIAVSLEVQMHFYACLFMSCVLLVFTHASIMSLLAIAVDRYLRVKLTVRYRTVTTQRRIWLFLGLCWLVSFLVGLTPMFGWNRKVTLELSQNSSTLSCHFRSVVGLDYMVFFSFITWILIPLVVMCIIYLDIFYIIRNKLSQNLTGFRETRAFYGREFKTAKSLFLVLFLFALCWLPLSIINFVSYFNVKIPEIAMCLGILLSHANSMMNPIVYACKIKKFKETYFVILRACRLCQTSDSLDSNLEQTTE
Put plainly: Displacement of [125I]AB-MECA from rat Adenosine A3 receptor expressed in CHO cells. Format: cell-based. The essentials: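 Membranes from CHO cells expressing rat A3AR, prepared in 50 mM Tris-HCl pH 7.4 with 10 mM MgCl2, 1 mM EDTA and 3 units/mL adenosine deaminase. Incubated with [125I]AB-MECA (0.5 nM final) and increasing compound concentrations for 60 min at 25 °C. Nonspecific binding defined with 10 µM NECA. GF/B filtration, gamma counting, Ki derived.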

In test [2] the target is Adenosine receptor A2b (Homo sapiens) (UniProt P29275). Description: Activity at human adenosine A2B receptor in CHO cells assessed as stimulation of cAMP production relative to NECA at 10 uM. In general terms: cAMP levels reflect the balance of adenylyl cyclase and phosphodiesterase activity.
For test [3], the target named is T2, Adenosine receptor A2a (Homo sapiens, UniProt P29274). Put plainly: Inhibition of [3H]CGS21680 binding to human Adenosine A2A receptor expressed in CHO cells at 10 uM. Format: cell-based. The essentials:
(§1)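 Membranes from CHO cells stably transfected with human A1AR (radioligand [3H]CCPA) or human A2AAR (radioligand [3H]CGS21680), in Tris-HCl pH 7.4/MgCl2/EDTA buffer with adenosine deaminase. Compound tested at a fixed 10 µM. Result expressed as percent displacement of radioligand, n = 3 unless otherwise noted.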

Test [4] deals with T3, Adenosine receptor A3 (Homo sapiens, UniProt P0DMS8).
T3 sequence (P0DMS8 whole entry): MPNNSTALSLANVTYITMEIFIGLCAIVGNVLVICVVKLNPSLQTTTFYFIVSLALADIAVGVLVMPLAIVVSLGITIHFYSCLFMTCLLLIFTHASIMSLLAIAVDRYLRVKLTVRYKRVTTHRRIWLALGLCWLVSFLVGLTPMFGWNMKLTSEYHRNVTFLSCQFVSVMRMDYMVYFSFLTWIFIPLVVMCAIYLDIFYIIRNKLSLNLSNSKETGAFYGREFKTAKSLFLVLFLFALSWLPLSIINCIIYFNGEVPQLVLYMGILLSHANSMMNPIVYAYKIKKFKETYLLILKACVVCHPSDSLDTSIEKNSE
Description: Displacement of [125I]AB-MECA from human Adenosine A3 receptor expressed in CHO cells. Format: cell-based. On the technique in general: In a radioligand displacement assay an active substance lowers the binding of a labelled ligand.

For test [5], the target named is T4, Adenosine receptor A1 (Homo sapiens, UniProt P30542).
T4 sequence (P30542 whole entry): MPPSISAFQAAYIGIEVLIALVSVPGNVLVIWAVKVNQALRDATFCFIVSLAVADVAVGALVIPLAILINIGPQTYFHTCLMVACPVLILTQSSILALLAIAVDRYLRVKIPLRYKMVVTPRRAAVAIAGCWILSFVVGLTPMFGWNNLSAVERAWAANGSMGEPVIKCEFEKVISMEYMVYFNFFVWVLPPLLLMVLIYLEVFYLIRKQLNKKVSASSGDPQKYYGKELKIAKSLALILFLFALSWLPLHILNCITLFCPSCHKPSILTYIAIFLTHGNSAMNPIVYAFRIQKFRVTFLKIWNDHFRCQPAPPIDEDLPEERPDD
Put plainly: Displacement of [3H]CCPA from human Adenosine A1 receptor expressed in CHO cells. The format is cell-based.

Test [6] deals with T2, Adenosine receptor A2a. Put plainly: Displacement of [3H]CGS-21680 from human Adenosine A2A receptor expressed in CHO cells. The format is cell-based.
Test [7] concerns the target Adenosine receptors; A1 & A3 (Homo sapiens) (UniProt P30542+P0DMS8). Put plainly: Selectivity for human adenosine A3 over human adenosine A1 receptor. Format: protein assay.
The target in test [8] is T5, Adenosine receptor A1 (Homo sapiens) (UniProt P30542).
T5 sequence (whole entry): T4 sequence (P30542 whole entry)
Put plainly: Inhibition of [3H]CCPA binding to human Adenosine A1 receptor expressed in CHO cells at 10 uM. The format is cell-based. The essentials:
as §1

T2 sequence (P29274 whole entry): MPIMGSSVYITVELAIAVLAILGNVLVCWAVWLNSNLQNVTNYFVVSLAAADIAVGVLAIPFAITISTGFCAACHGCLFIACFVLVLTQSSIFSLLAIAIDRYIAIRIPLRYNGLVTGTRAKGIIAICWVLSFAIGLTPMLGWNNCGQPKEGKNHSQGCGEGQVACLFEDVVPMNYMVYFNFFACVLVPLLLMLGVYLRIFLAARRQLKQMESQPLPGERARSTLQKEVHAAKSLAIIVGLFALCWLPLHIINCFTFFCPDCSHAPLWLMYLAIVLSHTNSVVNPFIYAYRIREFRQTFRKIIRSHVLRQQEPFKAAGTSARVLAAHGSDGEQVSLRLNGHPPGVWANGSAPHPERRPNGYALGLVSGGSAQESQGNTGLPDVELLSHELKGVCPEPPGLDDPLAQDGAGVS

Turning to `CNc1nc(-n2cc(-c3ccccn3)nn2)nc2c1ncn2[C@@H]1O[C@H](CO)[C@@H](O)[C@H]1O`, the values for the Ki in test [1], in test [4] and in test [5] were over 10000 nM, 10.3 nM and 1970 nM, respectively. The result in test [2] was inactive. The same molecule had an inhibition in test [3] of 40%.

For `COc1ccc(Cl)cc1CNc1nc(-n2cc(CC3CCCC3)nn2)nc2c1ncn2[C@@H]1O[C@H](CO)[C@@H](O)[C@H]1O`, the Ki in test [4] was 18 nM; in test [5] it was 830 nM; in test [6], 6000 nM.

With `CCNC(=O)[C@H]1O[C@@H](n2cnc3c(NC)nc(-n4cc(-c5ccccn5)nn4)nc32)[C@H](O)[C@@H]1O`, the Selectivity ratio in test [7] is 910. In test [2], the Activity is under 50%. The same molecule had an inhibition in test [3] of 45%. For the same molecule, the values for the Ki in test [4] and in test [5] were 1.8 nM and 1640 nM, respectively.

For the molecule `CCCOc1ccc(-c2cn(-c3nc(NC)c4ncn([C@@H]5O[C@H](CO)[C@@H](O)[C@H]5O)c4n3)nn2)cc1`, the Ki in test [1] was over 10000 nM; in test [4], 25.2 nM. Besides, the inhibition was found to be 49% in test [8] and 14% in test [3]. In addition, the Activity in test [2] was under 50%.

For `CNc1nc(-n2cc(CCO)nn2)nc2c1ncn2[C@@H]1O[C@H](CO)[C@@H](O)[C@H]1O`, the result in test [2] was inactive. Besides, the inhibition in test [3] came to 14%. Besides, the inhibitory constant (Ki) in test [4] was found to be 45 nM; in test [5] it was 1270 nM.

As for `CNc1nc(-n2cc(CN(C)C)nn2)nc2c1ncn2[C@@H]1O[C@H](CO)[C@@H](O)[C@H]1O`, the results for the inhibitory constant (Ki) in test [1], in test [4] and in test [5] were over 10000 nM, 117 nM and 3800 nM, respectively. Moreover, the outcome in test [2] was inactive. This molecule also yielded an inhibition in test [3] of 6%.

On to `CCNC(=O)[C@H]1O[C@@H](n2cnc3c(NC)nc(N=[N+]=[N-])nc32)[C@H](O)[C@@H]1O`, for which the Activity in test [2] was found to be 50%. The molecule further showed an inhibition in test [3] of 18%.

In test [3], `CNc1nc(-n2ccnn2)nc2c1ncn2[C@@H]1O[C@H](CO)[C@@H](O)[C@H]1O` showed an inhibition of 13%. Moreover, the inhibitory constant (Ki) in test [4] amounted to 10.4 nM; in test [5], 1000 nM.

In the case of `CCCCc1cn(-c2nc(NC)c3ncn([C@@H]4O[C@H](C(=O)NCC)[C@@H](O)[C@H]4O)c3n2)nn1`, the outcome in test [2] was inactive. In test [3], this molecule displayed an inhibition of 43%. Besides, the Ki in test [4] amounted to 5.6 nM; in test [5], 750 nM.

In the case of `CNc1nc(-n2cc(Cc3ccccc3)nn2)nc2c1ncn2[C@@H]1O[C@H](CO)[C@@H](O)[C@H]1O`, the results for the Ki in test [1], in test [4] and in test [5] were 1790 nM, 9.5 nM and 589 nM, respectively. Also, the Activity in test [2] was under 50%. In test [3], the inhibition came to 20%.

On to `CNc1nc(N=[N+]=[N-])nc2c1ncn2[C@@H]1O[C@H](CO)[C@@H](O)[C@H]1O`, for which, in test [2], the Activity is under 50%. The molecule further registered an inhibition in test [3] of 23%.

As to `CCNC(=O)[C@H]1O[C@@H](n2cnc3c(NC)nc(-n4ccnn4)nc32)[C@H](O)[C@@H]1O`, the outcome in test [2] was inactive. The same molecule had an inhibition in test [3] of 18%. The Ki worked out at 2.1 nM in test [4] and 590 nM in test [5].

On to `CCc1cn(-c2nc(NC)c3ncn([C@@H]4O[C@H](CO)[C@@H](O)[C@H]4O)c3n2)nn1`, for which, in test [2], the Activity was under 50%. This molecule also came in with an inhibition in test [3] of 18%. Also, the Ki in test [4] was 13.8 nM; in test [5], 2920 nM.

`CCNC(=O)[C@H]1O[C@@H](n2cnc3c(NC)nc(-n4cc(Cc5ccccc5)nn4)nc32)[C@H](O)[C@@H]1O`: in test [2], the Activity was found to be 50%. The molecule also had an inhibition in test [3] of 33%. Besides, the inhibition constant (Ki) in test [4] worked out at 2.8 nM; in test [5] it was 510 nM.

Regarding `CNc1nc(-c2cn(Cc3ccccc3)nn2)nc2c1ncn2[C@@H]1O[C@H](CO)[C@@H](O)[C@H]1O`, the Activity in test [2] was under 50%. In addition, the inhibition in test [3] turned out to be 21%. The results for the Ki in test [4] and in test [5] were 53.9 nM and 770 nM, respectively.

Consider `CNc1nc(-c2cn(Cc3cccc(OC)c3)nn2)nc2c1ncn2[C@@H]1O[C@H](CO)[C@@H](O)[C@H]1O`, for which the Activity in test [2] was under 50%. The same molecule gave an inhibition in test [3] of 43%. Moreover, the Ki in test [4] turned out to be 86.1 nM; in test [5] it was 957 nM.

On to `CCNC(=O)[C@H]1O[C@@H](n2cnc3c(NC)nc(-n4cc(CC5CCCC5)nn4)nc32)[C@H](O)[C@@H]1O`, for which the Activity in test [2] was under 50%. The molecule also showed an inhibition in test [3] of 36%. Besides, the values for the Ki in test [4] and in test [5] were 11.5 nM and 1250 nM, respectively.

As for `CNc1nc(-n2cc(CC3CCCC3)nn2)nc2c1ncn2[C@@H]1O[C@H](CO)[C@@H](O)[C@H]1O`, the Ki in test [1] is 312 nM; in test [4] it was 1.3 nM; in test [5], 335 nM. In addition, the Selectivity ratio in test [7] turned out to be 260. The Activity in test [2] is under 50%. For the same molecule, the inhibition in test [3] was found to be 39%.

With `CNc1nc(-c2cn(Cc3cccc(Cl)c3)nn2)nc2c1ncn2[C@@H]1O[C@H](CO)[C@@H](O)[C@H]1O`, the Activity in test [2] is under 50%. This molecule also came in with an inhibition in test [3] of 39%. In addition, the Ki was determined as 81.1 nM in test [4] and 956 nM in test [5].

For `CNc1nc(-n2cc(-c3ccccc3)nn2)nc2c1ncn2[C@@H]1O[C@H](CO)[C@@H](O)[C@H]1O`, the inhibition in test [8] turned out to be 36%; in test [3], 5%. Moreover, the outcome in test [2] was inactive. The affinity in test [4], expressed as Ki, was 14.9 nM.

`CCCCc1cn(-c2nc(NC)c3ncn([C@@H]4O[C@H](CO)[C@@H](O)[C@H]4O)c3n2)nn1`: in test [7], the Selectivity ratio worked out at 72. Besides, the result in test [2] was inactive. The same molecule registered an inhibition in test [3] of 23%. This molecule also yielded a Ki in test [4] of 11.7 nM.

With `CNc1nc(-n2cc(CC3CCCCC3)nn2)nc2c1ncn2[C@@H]1O[C@H](CO)[C@@H](O)[C@H]1O`, in test [7], the Selectivity ratio worked out at 67. Moreover, in test [2], the Activity is under 50%. In test [3], this molecule returned an inhibition of 16%. Further, the Ki in test [4] was determined as 21.3 nM; in test [5] it was 1430 nM.

In general, Ki refers to the equilibrium dissociation constant of an inhibitor or competing ligand from its target. Higher therefore signals weaker binding. For orientation: inhibition means how much of the control response was suppressed. Lower therefore signals little suppression.
